SENP1 FRET inh = SENP1 (human) catalytic domain inhibition. inhibition, % at 10 µM. recombinant SENP1 catalytic domain, CyPet-SUMO1-YPet FRET cleavage. 0.21% of 360,000 active;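 active = inhibition at least 30% at 10 µM, raw YFP signal under a set limit, fluorescence ratio 0.5 to 1.5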;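 note: 0% = enzyme with DMSO and 100% = no enzyme wells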
Target sequence (Q9P0U3 419-644 limits assumed): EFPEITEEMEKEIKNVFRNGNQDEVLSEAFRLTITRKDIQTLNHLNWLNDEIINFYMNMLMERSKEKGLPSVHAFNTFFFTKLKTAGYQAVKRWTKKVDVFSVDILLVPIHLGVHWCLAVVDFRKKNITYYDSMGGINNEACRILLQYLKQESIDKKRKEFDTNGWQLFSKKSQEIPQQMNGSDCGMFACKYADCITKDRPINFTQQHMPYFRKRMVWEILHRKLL
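Test system: recombinant human SENP1 catalytic domain, His6-tagged / Medium: pH 8 Tris buffer with EDTA, NaCl, BME, BSA, NP40, catalase / Also added: SUMO1 FRET substrate flanked by Cypet and Ypet, 25 nM / Times: 50 min reaction at room temperature / Signal: FRET, CFP and YFP emission / Control set: no-enzyme low control and enzyme-plus-DMSO high control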
TPT1 inhibitor = C. albicans TPT1 enzyme inhibition. AID 1962. 0.81% of 300,000 active. inhibition, % at 5 µM. recombinant caTPT1, FP RNA substrate dephosphorylation;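 active = inhibition above the mean of all tested compounds plus 3 SD, set per screening campaign, cut at about 24% in these data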;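 note: plate controls were DMSO alone for no effect and ferristatin control at 100 nM for full effect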
HNF4A DNA FP = change in binding of human HNF4 alpha to DNA; P41235; HNF4a-FITC DNA binding, fluorescence polarization, 1 h; 0.3% of 360,000 active; activity change, % at 10 µM; in the data active = activity change above about 30%, passing the limit was not always enough
Rpn11 block = blocks the human proteasome subunit Rpn11 | human 26S proteasome, Ub4-pepOG fluorescence polarization; 20S core pre-blocked with epoxomicin | inhibition, % at 20 µM | 0.59% of 360,000 active;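 active = inhibition at 20 µM, scaled to each plate's controls, above about 33%, limit read from the data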
CSN inh = inhibitors of human CSN-mediated cullin deneddylation; 0.38% of 360,000 active; inhibition, % at 12.5 µM; Q92905; Purified CSN, SCF-Nedd8-OG deneddylation, fluorescence polarization;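 active = pattern-corrected inhibition above about 35%, with an unprinted fluorescence ratio check between 0.5 and 1.5, limit read from the data, passing the limit was not always enough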;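 note: 0% = enzyme with substrate and 100% = substrate without enzyme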
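assay system = purified human Csn5 enzyme expressed in HEK293T cells | amount = 0.24 nM enzyme | buffer or medium = Tris/NaCl/DTT buffer, pH 7.5 | reagent = 10 nM SCFSkp2-Nedd8OG | compound = one concentration, 12.5 µM, 0.25% DMSO | times = 90 min reaction at room temperature | signal = FP | read-out basis = % inhibition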
TPT1 inh confirm = TPT1 (C. albicans) inhibition, confirmation | shares compounds with TPT1 inhibitor | recombinant caTPT1, fluorescence polarization, RNase T1 coupled | inhibition, % at 5 µM | 74% of 2,400 active | AID 2149;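 active = inhibition above the primary screen limit, the mean inhibition of all tested compounds plus 3 SD, cut at about 25% in these data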
RNase T1 counter = RNase T1 inhibition in TPT1 counter-screen | shares compounds with TPT1 inhibitor | RNase T1 cleavage, fluorescence polarization, 1536-well | inhibition, % at 5 µM | 83% of 2,400 active;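 active = inhibition above the solvent-only control well mean plus 3 SD, limit set per screening run, cut at about 23% in these data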;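 note: plate controls were DMSO wells with enzyme for no effect and wells without RNase T1 for full effect; inhibitors block cleavage so intact labeled substrate keeps polarization high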
Target sequence (P00651 whole entry, looked up): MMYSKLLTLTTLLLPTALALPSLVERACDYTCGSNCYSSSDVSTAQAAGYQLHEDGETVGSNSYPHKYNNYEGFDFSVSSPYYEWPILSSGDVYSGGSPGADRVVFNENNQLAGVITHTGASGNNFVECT
* hit, by the source's call; . = not tested or not shown. A selection: hits, their analogues and other compounds. The true share with any hit is near 1.6%.

SMILES	SENP1 FRET inh	TPT1 inhibitor	HNF4A DNA FP	Rpn11 block	CSN inh	TPT1 inh confirm	RNase T1 counter
CCOc1ccc(C2/C(=C(/O)c3ccc(S(=O)(=O)N4CCCCC4)cc3)C(=O)C(=O)N2CCCOC)cc1OC (centres undefined)	2	-5	2	-12	-6	.	.
Cc1cccc(N=C2NC(=O)/C(=C/c3cccn3C)S2)c1C	-33	25*	24	.	16	37*	49*
Cc1ccc(NC(=O)c2cncc(Br)c2)nc1	0	0	4	9	10	.	.
C/C(=C\C(=O)c1c(O)cc(C)oc1=O)N(C)C	-6	-8	1	-5	-4	.	.
CN1CCc2c(sc3c2C(=O)NC(c2cccc(OC(=O)c4cccs4)c2)N3)C1 (centres undefined)	-41	99*	34*	.	36*	110*	110*
CCn1c(=O)n(C)c2c(=O)n(C)c(=O)n(C)c21	-1	.	2	2	-2	.	.
CC(NC(=O)CC1Nc2ccccc2NC1=O)c1ccccc1 (centres undefined)	-24	30*	4	16	1	39*	52*
CCC1(c2ccc(F)cc2)NC(=O)N(CC(=O)N2c3ccccc3CC2C)C1=O (centres undefined)	0	.	2	1	-2	.	.
CSc1nsc(/C=C/Nc2ccc(C)c(C)c2)c1C#N	-25	34*	97	.	14	66*	85*
Cc1cc(/C=C2/C(=N)N3C(=NC2=O)SN=C3S(C)(=O)=O)c(C)n1-c1ccc(F)cc1	-89	5	3	2	2	.	.
CN(C)CCNC(=O)c1c(O)c2c([nH]c1=O)CCCC2	2	37*	0	-7	4	19	25*
CCN(CC)c1ccc(/C=C2\NC(=O)NC2=O)cc1	-33	27*	6	22	3	36*	50*
O=C(c1ccc2c3c(cccc13)CC2)C1CCCN(C(=O)c2cccnc2)C1 (centres undefined)	2	1	1	4	0	.	.
Cc1cccc(C)c1Nc1c(-c2ccc(N3CCOCC3)cc2)nc2ncccn12	-40	30*	7	13	4	34*	41*
CCn1nc(NC(=O)c2ccncc2)c2cc3cccc(C)c3nc21	-79	0	-3	3	-1	.	.
CCN(CC)c1ccc2cc(-c3nc4ccccc4n3C)c(=O)oc2c1	-33	81*	9	9	11	81*	85*
CN1CCc2c(sc(NC(=O)c3ccc(S(=O)(=O)N4CCOCC4)cc3)c2C(N)=O)C1	-33	90*	48*	75*	17	101*	111*
CN(C)c1ccc(-n2cccc2/C=C/[N+](=O)[O-])cc1	1	-3	6	-2	-5	.	.
CCOC(=O)c1nn(-c2ccc(Cl)cc2Cl)c(=N)c(C#N)c1C	.	95*	.	.	.	81*	87*
CC(=O)c1c(C)[nH]c(C(=O)N(C)C(c2ccccc2)c2ccccc2)c1C	0	-4	3	1	-3	.	.
CCCc1cc(-n2ccnc2)n2c(nc3ccccc32)c1C#N	-15	118*	59*	.	31	102*	104*
CC1(C(=O)NCc2cccs2)Cc2c(-c3ccc4c(c3)OCO4)ccnc2O1 (centres undefined)	-1	.	0	-2	5	.	.
CC(C)N1CCc2c(sc(NC(=O)Cc3ccccc3)c2C(N)=O)C1	-28	2	-1	8	-5	.	.
Cc1cc(O)c(CN(C)C)c2c1C(=O)/C(=C/c1ccco1)O2	-21	-12	-12	-37	17	.	.
Cc1ccc(N/C=C/c2onc(C)c2[N+](=O)[O-])cc1	-35	49*	12	31	6	56*	68*
N=c1oc2cc(O)ccc2cc1C(=O)Nc1ccccn1	.	29*	.	.	.	-19	-6

High-throughput results as filed in PubChem.
